High-throughput results as filed in PubChem BioAssay.
MsrA inh – inhibits bovine methionine sulfoxide reductase A. AID 651718. 360,000 tested, 0.75% active. purified bovine MsrA, absorbance read-out. inhibition, % at 15.5 µM; in the data active = inhibition above about 4.5%;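 note: 0% = vehicle wells with enzyme and 100% = reference inhibitor wells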
MC4R antag cAMP – antagonists of human melanocortin 4 receptor (MC4R); MC4R-expressing cells, MTII-stimulated cAMP, LANCE TR-FRET; inhibition, % at 6.5 µM; 360,000 tested, 0.48% active; AID 540295;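 active = inhibition above its plate's cutoff, the mean of tested wells on that plate plus 3 SD, cut at about 29% in these data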;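 note: 0% = Melanotan II alone and 100% = Melanotan II plus saturating MCL0020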
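Test system: U2OS cells stably expressing human melanocortin 4 receptor (MC4R); also added: Melanotan II challenge; compound: 6.5 µM single dose; timing: 30-min compound preincubation, 1-h Melanotan II challenge, 1-h detection, room temperature; signal: Eu-cAMP/anti-cAMP TR-FRET, emission 671 nm; repeats: one well per compound, no replicates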
MC4R barr agon – agonists of human melanocortin 4 receptor (MC4R) beta-arrestin | P32245 | U2OS MC4R beta-arrestin complementation, luminescence; percent of melanotan II response, DMSO zero | activation, % at 8.9 µM | 360,000 tested, 0.98% active;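 active = activation above a per-plate cutoff, the mean activation of sample wells on that plate plus 3 SD, cut at about 8% in these data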
bovine MsrA act – activates bovine MsrA enzyme; 360,000 tested, 0.3% active; activation, % at 10.6 µM; purified bovine MsrA, absorbance read-out; AID 602163; in the data active = activation above about 7.5%;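 note: 0% = vehicle and 100% = reference activator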
MC4R barr ag – human MC4R beta-arrestin agonism confirmation; shares compounds with MC4R barr agon; U2OS MC4R beta-arrestin recruitment, luminescence; scaled DMSO 0%, Melanotan II 100%; activation, % at 8.9 µM; 2,400 tested, 31% active; AID 602192;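 active = mean activation across replicates above the hit cutoff set in the earlier primary screen, cut at about 8% in these data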
MOR-DOR barr ag – activates mu-delta opioid heterodimer, MC4R agonist counter-screen; shares compounds with MC4R barr agon; U2OS PathHunter beta-arrestin, beta-gal luminescence; percent of deltorphin B response, DMSO zero; activation, % at 9.2 µM; 2,400 tested, 5.8% active; AID 602194;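 active = mean activation across replicates exceeds the hit threshold derived in the earlier primary screen, cut at about 18% in these data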;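 note: 100% = deltorphin B at 0.9 µM final and 0% = DMSO alone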
Target sequence (P35372 whole entry, looked up): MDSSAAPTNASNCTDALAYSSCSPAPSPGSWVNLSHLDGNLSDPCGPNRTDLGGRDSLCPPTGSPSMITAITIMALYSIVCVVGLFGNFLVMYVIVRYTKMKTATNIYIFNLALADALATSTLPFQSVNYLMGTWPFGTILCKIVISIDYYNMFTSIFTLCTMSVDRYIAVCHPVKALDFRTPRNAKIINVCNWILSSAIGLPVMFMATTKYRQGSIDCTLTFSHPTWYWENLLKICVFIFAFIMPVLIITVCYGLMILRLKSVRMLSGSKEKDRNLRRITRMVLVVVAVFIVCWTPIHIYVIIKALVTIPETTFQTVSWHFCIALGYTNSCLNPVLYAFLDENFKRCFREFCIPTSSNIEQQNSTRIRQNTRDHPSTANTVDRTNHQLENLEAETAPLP
Target sequence (P41143 whole entry, looked up): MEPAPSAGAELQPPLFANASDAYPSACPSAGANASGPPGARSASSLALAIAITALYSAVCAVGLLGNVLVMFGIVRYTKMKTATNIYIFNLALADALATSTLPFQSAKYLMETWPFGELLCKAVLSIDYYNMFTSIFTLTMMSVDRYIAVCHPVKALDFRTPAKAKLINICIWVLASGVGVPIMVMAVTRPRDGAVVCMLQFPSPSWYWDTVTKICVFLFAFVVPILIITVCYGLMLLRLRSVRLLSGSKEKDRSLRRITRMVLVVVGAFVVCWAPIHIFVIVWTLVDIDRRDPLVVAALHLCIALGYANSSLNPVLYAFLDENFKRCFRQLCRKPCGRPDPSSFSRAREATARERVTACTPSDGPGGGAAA
An asterisk follows results filed as active; nt = no result shown. Most compounds without a hit are left out; they make up all but 2.3% or so of the library.

SMILES	MsrA inh	MC4R antag cAMP	MC4R barr agon	bovine MsrA act	MC4R barr ag	MOR-DOR barr ag
CSc1nc(/C=C2\C=Nc3ccccc32)c(O)n1C	0.0	1.0	-0.6	-1.5	nt	nt
O=C(Cn1nnc(-c2ccc(F)cc2)n1)NC(=O)NC1CCCCC1	-0.7	4.6	9.7*	-6.0	1.8	5.4
COc1ccc(N2CC(O)=C(c3nc(-c4ccc(F)cc4)cs3)C2=N)cc1OC	0.3	11.4	-0.9	-4.1	nt	nt
CN(CCO)c1cc(N2CCC3(CC2)OCCO3)c2nonc2c1[N+](=O)[O-]	2.5	-3.8	-1.4	0.9	nt	nt
COc1ccccc1CNCC(O)Cn1c2ccccc2c2ccccc21 (stereo not drawn)	1.6	3.5	10.2*	-7.0	20.5*	20.9*
COc1cc2c(-c3ccc(O)cc3)nc3c(c(C)nn3-c3ccccc3)c2cc1OC	1.5	3.2	10.1*	0.3	2.2	1.9
CCOc1cccc(C2C(C(=O)c3ccc(C)o3)=C(O)C(=O)N2Cc2ccccc2)c1 (stereo not drawn)	0.5	8.8	-2.7	-4.6	nt	nt
COc1ccc(CNCCc2ccc(Cl)cc2)cc1OCc1ccccc1	nt	-2.7	16.1*	-2.1	24.0*	10.7
COc1ccccc1OCC(=O)Nc1ccc(C(N)=O)cc1	-0.5	10.1	-0.8	-0.3	nt	nt
CC1CCN(S(=O)(=O)c2ccc(C(=O)OCc3ccc4c(c3)OCO4)cc2)CC1	-0.1	7.8	11.8*	-2.7	6.6	2.6
CCCC(=O)C1=C(O)C(C(=O)OC)C(C)(C)CC1=NCCc1ccccc1 (stereo not drawn)	-1.8	1.1	0.1	-7.2	nt	nt
Cc1cccc(NC(=O)CSc2ncnc3nc[nH]c23)c1C	0.8	-3.2	1.6	-14.6	nt	nt
COc1ccc(/C=C2\COc3ccccc3C2=O)cc1OC	0.2	14.9	1.5	-2.7	nt	nt
CC(=O)c1nn(-c2ccccc2)cc1C(=O)c1cccc(Br)c1	-0.4	-0.1	9.8*	-13.2	11.8*	5.0
C=CCNC(=O)/C(C#N)=C/c1cn(-c2ccccc2)nc1-c1cccs1	1.0	12.4	32.6*	-9.1	9.1*	9.0
Nc1ccc(S(=O)(=O)Nc2nccc(/C=C/c3ccc(Cl)cc3)n2)cc1	1.0	5.0	21.3*	-3.4	-0.8	2.5
Oc1cccc(C(O)CNCc2ccc(OCc3ccc(Cl)cc3Cl)cc2)c1 (stereo not drawn)	-0.5	0.0	13.8*	-2.9	27.2*	15.3
Cc1cccc(NC(=O)CSc2nnc(CSc3nc(C)cc(C)n3)o2)c1	-1.1	-0.3	1.0	-3.1	nt	nt
Cc1cc(C)c2sc(N(CCCN(C)C)C(=O)c3ccc(Br)s3)nc2c1	1.5	1.7	16.4*	0.5	21.0*	14.2
CC(=O)Nc1cccc(OCc2cnc(Cl)s2)c1	1.1	2.4	-2.0	6.4	nt	nt
COc1ccc(-n2ncc3c(N4CCCCC4)ncnc32)cc1	nt	1.0	0.0	-3.9	nt	nt
Cc1nn(-c2nc3ccccc3s2)c(N)c1Sc1ccc(F)cc1	-0.4	0.2	14.7*	-1.6	1.3	3.6
Cc1ccccc1NC(=O)c1cc2c(=O)n3cccc(C)c3nc2s1	-0.5	8.0	19.4*	-3.7	4.5	7.8
CC1(Oc2cnc(Cl)c3ccccc23)CCN(Cc2ccc(-c3ccccn3)cc2)C1 (stereo not drawn)	-0.3	0.9	-0.1	-3.5	nt	nt
CN1C(=S)N(c2ccccc2)C(=O)/C1=C/c1cccs1	-1.1	-4.2	16.5*	4.7	7.7	1.6
Cc1ccccc1OCC(O)CN1CCN(CC(O)COc2ccccc2C)CC1 (stereo not drawn)	2.9	9.5	-1.2	-1.5	nt	nt
CC(C)n1c(O)c(/C=C2\C=Nc3ccccc32)sc1=Nc1ccccc1	-0.1	-3.5	12.9*	-8.9	-2.3	2.9
N#Cc1cc2c(=O)n3ccccc3nc2n(Cc2ccco2)c1=NC(=O)c1ccco1	2.1	-17.8	3.4	-16.3	nt	nt
O=Cc1cccnc1SCc1ccccc1	-0.5	-21.7	-0.4	-5.9	nt	nt
